Bioassay records: PubChem BioAssay, The Scripps Research Institute Molecular Screening Center
A selection: hits, their analogues and other compounds. The true share with any hit is near 1.8%.
CHRM4 antagonist: human M4 muscarinic receptor antagonists, primary screen, CHO cells, Fluo-8 calcium fluorescence | 360,000 compounds, 0.73% hits | CHO-hM4 cells, ACh EC80 | AID 624125, 2012 | inhibition, % at 3 µM;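 active = inhibition above its plate's cutoff, the mean inhibition of sample wells plus 3 SD, cut at about 27% in these data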;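 also: 0% = acetylcholine EC80 with DMSO and 100% = DMSO without agonist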
M5 antag: human M5 muscarinic receptor antagonists, primary screen, CHO cells, Fluo-8 calcium fluorescence. Muscarinic acetylcholine receptor M5 (Homo sapiens), P08912. CHO-hM5 cells, ACh EC80. inhibition, % at 3 µM. 360,000 compounds, 0.59% hits. AID 624040, 2012;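 active = inhibition above a per-plate cutoff, the mean of that plate's test compounds plus 3 SD, cut at about 27% in these data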;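 also: 0% = acetylcholine EC80 with DMSO and 100% = DMSO without agonist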
Target sequence (P08912 whole entry, looked up): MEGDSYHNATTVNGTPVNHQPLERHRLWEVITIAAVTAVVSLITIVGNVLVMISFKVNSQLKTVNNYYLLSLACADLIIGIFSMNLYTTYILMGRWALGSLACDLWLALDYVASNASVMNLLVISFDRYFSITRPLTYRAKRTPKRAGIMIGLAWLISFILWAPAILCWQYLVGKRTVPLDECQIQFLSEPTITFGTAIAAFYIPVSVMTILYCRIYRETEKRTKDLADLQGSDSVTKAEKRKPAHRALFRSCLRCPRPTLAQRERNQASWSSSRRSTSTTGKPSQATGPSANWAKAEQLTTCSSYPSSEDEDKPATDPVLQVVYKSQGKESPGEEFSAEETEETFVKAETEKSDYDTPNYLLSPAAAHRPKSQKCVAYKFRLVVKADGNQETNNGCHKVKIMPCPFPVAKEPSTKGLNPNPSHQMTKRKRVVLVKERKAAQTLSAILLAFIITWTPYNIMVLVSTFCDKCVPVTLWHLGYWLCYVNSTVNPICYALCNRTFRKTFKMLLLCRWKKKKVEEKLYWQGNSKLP
CHRM5 PAM: human M5 muscarinic receptor positive allosteric modulators, primary screen, CHO-K1 cells, Fluo-8 calcium fluorescence; Muscarinic acetylcholine receptor M5 (Homo sapiens), P08912; CHO-K1 hM5, ACh EC20 PAM; 0% = ACh EC20, 100% = ACh EC100; activation, % at 3 µM; 360,000 compounds, 0.3% hits;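 active = activation above the run cutoff, the mean activation of all test compounds plus 3 SD, cut at about 18% in these data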
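system = human M5 receptor in CHO-K1 cells | reagent = EC20 acetylcholine as agonist stimulus | compound dosing = single-point, 3 µM nominal | incubation = Fluo-8 loading 80 min at 37 °C plus 30 min room temperature | detection = Fluo-8 calcium dye fluorescence, kinetic read | benchmarks = low control EC20 acetylcholine (0%), high control EC100 acetylcholine (100%)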
CHRM5 agonist: human M5 muscarinic receptor agonists, primary screen, CHO-K1 cells, Fluo-8 calcium fluorescence; Muscarinic acetylcholine receptor M5 (Homo sapiens), P08912; CHO-K1 hM5 cells; 0% DMSO wells, 100% maximal acetylcholine response; activation, % at 3 µM; 360,000 compounds, 0.19% hits;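 active = activation above the run's mean over test compounds plus 3 SD, cut at about 23% in these data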;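 also: signal is peak over basal fluorescence ratio across the kinetic read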
M4 PAM: human M4 muscarinic receptor positive allosteric modulators, primary screen, CHO-K1 cells, Fluo-8 calcium fluorescence. Muscarinic acetylcholine receptor M4 (Homo sapiens), P08173. CHO-K1 hM4/Gqi5, ACh EC20; 0% = ACh EC20, 100% = maximal ACh. activation, % at 3 µM. 360,000 compounds, 0.4% hits;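 active = activation above its plate's cutoff, the mean activation of sample wells plus 3 SD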
CHRM4 agonist: human M4 muscarinic receptor agonists, primary screen, CHO-K1 cells, Fluo-8 calcium fluorescence. Muscarinic acetylcholine receptor M4 (Homo sapiens), P08173. CHO-K1 hM4/Gqi5; vehicle 0%, full acetylcholine response 100%. activation, % at 3 µM. 360,000 compounds, 0.14% hits. AID 624127, 2012;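 active = activation above the run mean over all test wells plus 3 SD, cut at about 32% in these data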;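 also: peak over basal fluorescence ratio per well then scaled between controls; 0% = DMSO wells and 100% = acetylcholine at EC100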
The depositor's hits bear a star.

SMILES | CHRM4 antagonist | M5 antag | CHRM5 PAM | CHRM5 agonist | M4 PAM | CHRM4 agonist
N#CC1(NC(=O)Cn2ncc(Cl)c(Cl)c2=O)CCCCC1 | -7.4 | -4.1 | 4.2 | 2.9 | 10.7 | 0.4
Cc1ccn2c(NC(=O)c3ccccc3)c(-c3cccs3)nc2c1 | 4.9 | 1.9 | -9.6 | 4.2 | -3.9 | 16.8
Cc1cc(C)cc(NS(=O)(=O)c2cc(Br)cnc2N)c1 | -2.3 | 3.6 | -3.0 | -6.4 | -6.2 | 1.3
Cc1cc(C)nc(/N=C(\N)Nc2ccc(OCCC(C)C)cc2)n1 | 86.1* | 76.3* | -35.2 | 64.5* | -18.6 | 105.3*
O=C(O)c1cccc(Nc2nc(Nc3ccccc3)nc(N3CCCC3)n2)c1 | -6.1 | -4.0 | 12.0 | -0.9 | 24.8* | -0.4
COC(=O)/C=C1\S/C(=N/NC(=O)c2ccc(OC)cc2)NC1=O | 1.1 | 30.1* | -11.7 | -1.4 | 3.5 | 1.7
CCCCC(CC)CN=C(N)NC(N)=NCCCCCCN=C(N)NC(N)=NCC(CC)CCCC (centres undefined) | 82.5* | 13.3 | -18.4 | -2.0 | -21.1 | 39.9*
COc1cc(OC)cc(C(=O)Nc2cccc(N3CCCC3)c2)c1 | 28.0* | -6.6 | 2.4 | 2.1 | -9.7 | 1.3
CCCNC(=O)C(Cc1ccc(Cl)cc1)NC(=O)c1ccc(-c2ccccc2)cc1 (centres undefined) | -8.4 | -3.8 | 5.6 | 2.1 | 13.3 | 1.4
COc1cccc2cc(C(=O)NCc3ccccn3)c(=O)oc12 | -0.8 | -2.0 | 0.5 | -1.6 | 22.4* | 1.6
O=C(NCCCN1CCCC1)c1ccc2c(c1)N(Cc1ccc(F)cc1)C(=O)c1ccccc1S2=O (centres undefined) | -0.8 | 7.7 | -1.9 | -9.1 | -7.6 | 1.1
O=c1c2ccccc2n2c(-c3cccc(F)c3)nnc2n1Cc1ccccc1 | 1.0 | 9.0 | -3.1 | -0.8 | 21.2* | 1.4
CC1CCN(CCNC(=O)c2ccc3c(=O)n(Cc4ccc(Cl)cc4)c(=S)[nH]c3c2)CC1 | 29.3* | 17.4 | -15.0 | 2.2 | -21.7 | 58.7*
CCN(CC)CCOC(=O)c1ccc(NC(=O)c2ccc(Cl)c(S(=O)(=O)N3CCCCCC3)c2)cc1 | 35.8* | 36.6* | -33.4 | -16.8 | -20.9 | 4.8
COc1ccc(CCn2c(C)cc(C(=O)CCl)c2C)cc1OC | -10.3 | 9.7 | -7.0 | -2.2 | -4.1 | 1.7
Cc1ccc(-c2nc(CS(=O)CC(=O)NCc3ccc(Cl)cc3)c(C)o2)cc1 (centres undefined) | -15.0 | -2.7 | -0.8 | -1.7 | 8.7 | 0.3
O=C(c1ccncc1)N(Cc1ccccc1)Cc1nc2ccccc2c(=O)[nH]1 | -6.2 | -3.3 | 29.1* | 6.5 | -2.0 | 2.3
COc1ccc(N2CCN(C(=O)c3cccn4c(=O)c5ccccc5nc34)CC2)cc1 | -3.3 | 3.5 | -3.5 | 2.8 | 3.8 | 1.4
COc1cc(/C=C2\SC(N)=NC2=O)cc(Br)c1O | -0.6 | -7.0 | -9.5 | 23.7* | -7.0 | 6.8
CCCn1c(SCC(=O)NC2CCCCC2)nnc1-c1ccco1 | -1.8 | 8.5 | -1.3 | -4.1 | 1.8 | 0.6
CC1=CC2(O)OCCN(CCO)C2=CC1=O (centres undefined) | 2.5 | 28.4* | -11.6 | 1.4 | 9.1 | 0.0
O=C(NNC(=O)c1ccc(Oc2cc(Cl)cc(Cl)c2)o1)c1ccccc1 | 4.8 | 12.0 | -8.3 | 2.1 | -20.8 | 10.7
Cc1ccc2c(c1)C(=O)N1[C@H]3c4cc(C)ccc4OC[C@@H]3[C@H](c3ccccc3)[C@]1(C)C(=O)N2 | 29.2* | 10.2 | -17.8 | -4.3 | -14.8 | 0.7
Cc1ccc([C@H]2C(C(=O)O)=CCN2S(=O)(=O)c2ccc(C)cc2)cc1 | -3.4 | 3.4 | -0.2 | 0.6 | 11.6 | 0.9
O=C(CC1C=CCC1)Nc1ccccc1 (centres undefined) | -8.8 | -6.0 | 20.5* | 2.5 | 8.5 | 0.9
SMILES | CHRM4 antagonist | M5 antag | CHRM5 PAM | CHRM5 agonist | M4 PAM | CHRM4 agonist
NC(=O)c1nsc(C(=O)N(c2cccc(F)c2)C(C(=O)NC2CCCC2)c2ccc(O)cc2)c1N (centres undefined) | 9.3 | -3.5 | 4.8 | 1.5 | -7.4 | 1.2
CCOc1ccc(C(=O)Nc2cc(-c3nc4ccccc4[nH]3)ccc2Cl)cc1[N+](=O)[O-] | 14.7 | 38.5* | -14.8 | 3.5 | -7.5 | 11.6
CC[n+]1ccccc1/C=C/c1ccc(N(C)C)cc1 | 2.1 | -2.2 | 0.5 | -4.2 | 0.8 | 1.4
CCn1c(CNC(=O)COc2ccc(C(C)C)cc2)nnc1SCC(=O)Nc1ccccc1C(C)C | 2.2 | 27.6* | -9.3 | 3.9 | -12.8 | 9.1
C#Cc1cccc(Nc2nc(NCc3ccccc3OC)nc3ccsc23)c1 | 30.2* | 36.1* | -17.0 | 3.4 | -9.7 | 14.2
CCC(O)C1CCN(C(=O)c2cc(COc3ccc4ncccc4c3)on2)CC1 (centres undefined) | 20.5 | 35.1* | -14.5 | 7.9 | -14.5 | 14.7
CCN1CCN(Cc2ccc(NC(=O)Nc3ccccc3)cc2)CC1 | -12.2 | -2.6 | -4.2 | -1.8 | 1.0 | 1.3
Cn1nc(C(C)(C)C)c([N+](=O)[O-])c1C(=O)Nc1ccccc1 | -5.3 | 15.5 | -14.8 | 0.0 | 4.2 | 2.5
C(=C\c1ccccc1)/CN1CCN(C(c2ccnc3ccccc23)c2nnnn2-c2ccc3c(c2)OCCO3)CC1 (centres undefined) | -14.6 | 1.0 | -4.7 | -7.0 | -8.8 | 5.9
O=C(CSc1nnc(Cc2ccccc2)o1)c1cc(F)ccc1F | -6.0 | 2.6 | 21.1* | -0.9 | 5.8 | -0.1
CC(NC(=O)C1CCN(S(=O)(=O)c2cc([N+](=O)[O-])ccc2Cl)CC1)c1ccccc1 (centres undefined) | -4.8 | -5.8 | 3.6 | -0.6 | 4.8 | 3.3
COc1cccc(OC2(C)CCN(Cc3ccc(-c4ccccn4)cc3)C2)c1 (centres undefined) | 5.8 | 4.0 | -8.4 | -2.5 | -9.9 | 4.3
CC(C)Nc1ccc(Nc2ccnc3cc4ccccc4cc23)cc1 | -11.2 | -5.6 | 4.3 | -17.4 | -5.3 | 7.1
CC(=O)c1sc2nc(-c3ccc(C)cc3)c3c(c2c1N)CCCC3 | -3.0 | 4.1 | -2.4 | -1.9 | -12.3 | -0.9
COc1ccc2c(c1)C=C(CN1CCN(C3CCCC3)C(CCO)C1)CO2 (centres undefined) | 73.5* | 4.9 | -19.8 | -16.2 | -19.7 | 0.9
